In ChEMBL document CHEMBL4732121, “Imidazo[1,2-a]quinoxalines for melanoma treatment with original mechanism of action” (Eur J Med Chem, 2021):

Experiments:
[1] = test system: A-375; experiment: Antiproliferative activity against human A-375 cells assessed as reduction in cell viability measured after 96 hrs by MTT assay; format: functional, cell-based
Summary of the method: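 A375 cells in RPMI-1640 with 10% heat-inactivated FBS, 2 mM L-glutamine and antibiotics, 37°C, 5% CO₂. Seeded at 5000 cells/well and attached overnight, then exposed to 10⁻⁵–3.2.10⁻⁹ M in 0.15% DMSO/medium for 96 h. MTT at 0.5 mg/ml final for 4 h, formazan dissolved in 10% SDS/0.01 M HCl, OD 570 nm. At least three experiments in triplicate; IC50 from sigmoidal dose–response curves.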

[2] = Inhibition of pig brain tubulin polymerization at 5 uM measured after 45 mins by turbidimetry based spectrophotometric method relative to control; format: tissue-based, Sus scrofa; settings: 0.75 h
[3] = test system: MeWo; experiment: Antiproliferative activity against human MeWo cells assessed as reduction in cell viability measured after 96 hrs by MTT assay; format: functional, cell-based
[4] = test system: A2058; experiment: Antiproliferative activity against human A2058 cells assessed as reduction in cell viability measured after 96 hrs by MTT assay; format: functional, cell-based; settings: A2058, 96 h
[5] = test system: IPC-298; experiment: Antiproliferative activity against human IPC-298 cells assessed as reduction in cell viability measured after 96 hrs by MTT assay; format: functional, cell-based; settings: IPC-298, 96 h

Row | Structure (SMILES) | IC50 ([1]; Homo sapiens, A-375, 96 h) | further results
1 | CNc1nccn2c(-c3ccc(OC)c(OC)c3)cnc12 | > 10000 nM | –
2 | COc1ccc(-c2cnc3c(NCCCNC(=O)OC(C)(C)C)nc4ccccc4n23)cc1OC | > 10000 nM | –
3 | CNc1nc2cc(OC(F)(F)F)ccc2n2c(-c3ccc(OC)c(OC)c3)cnc12 | 3490 nM | –
4 | NCCNc1nc2ccccc2n2c(-c3ccc(O)c(O)c3)cnc12 | – | IC50 ([1]; a-375): 1700 nM
5 | CNc1nc2ccccc2n2c(-c3cccc(OC)c3)cnc12 | 383 nM | inhibition (INH) [2]: 84%; IC50 [3]: 125 nM; IC50 [4]: 185 nM; IC50 [5]: 469 nM
6 | CNc1nc2cc(C(F)(F)F)ccc2n2c(-c3ccc(O)c(O)c3)cnc12 | 6910 nM | –
7 | CNc1nc2ccc(C(F)(F)F)cc2n2c(-c3ccc(OC)c(OC)c3)cnc12 | > 10000 nM | –
8 | CNc1nccn2c(-c3ccc(O)c(O)c3)cnc12 | > 10000 nM | –
9 | CNc1nc2ccccc2n2c(Br)cnc12 | 2350 nM | –
10 | Nc1nccn2c(-c3ccc(O)c(O)c3)cnc12 | > 10000 nM | –
11 | COc1ccc(-c2cnc3c(OC)nc4ccccc4n23)cc1OC | 2930 nM | –
12 | CNc1nc2ccccc2n2ccnc12 | > 10000 nM | –
13 | CNc1nc2ccccc2n2c(-c3ccc(OC)c(OC)c3)cnc12 | 193 nM | –
14 | COc1ccc(-c2cnc3c(N(C)C)nc4ccccc4n23)cc1OC | 414 nM | –
